According to PMC7425103 (Drug Design, Development and Therapy, 2020):

Key:
Assay type in all cases: cell-based, human
[1] = tested on: MCF-7 cell line; assay: Annexin V-FITC/PI staining apoptosis assay; conditions: MCF-7, at IC50, 24 hours
Summary of the method: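 MCF-7 cells were seeded at 4 x 10^6/well and exposed to the test compound for 24 hours. Cells were washed three times with ice-cold PBS and resuspended in PBS. They were then stained with Annexin V-FITC and PI from a kit for 15 minutes at room temperature in the dark, and analysed by flow cytometry.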

[2] = tested on: MCF-7 (breast cancer) cell line; assay: MTT anticancer; conditions: ratio of IC50 values vs reference CA-4
Summary of the method: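 ATCC MCF-7 cells were grown in DMEM with 10% FBS and penicillin/streptomycin. After trypsin detachment they were seeded at 1000–2000 cells/well and held 34 hours at 37°C in 5% CO2. Test compound was added at 0.1, 1, 10, 25 and 100 μM for 72 hours. Then 5% MTT was added for 2 h at 37°C, formazan was dissolved in isopropanol, and absorbance was read at 570 nm. Viability was expressed as % of control and IC50 derived by curve fitting.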

[3] = tested on: Hep G2 (hepatocellular liver carcinoma) cell line; assay: MTT anticancer; conditions: ratio of IC50 values vs reference CA-4
[4] = tested on: MCF-7 cell line; assay: Cell cycle analysis by DNA flow cytometry; conditions: MCF-7, at IC50

COc1cc(/C=C/C(=O)c2ccc(NC(=O)c3ccccc3CN3C(=O)c4ccccc4C3=O)cc2)cc(OC)c1OC [Compound 7j, (E)-2-((1,3-Dioxoisoindolin-2-Yl)Methyl)-N-(4-(3-(3,4,5-Trimethoxyphenyl)Acryloyl)Phenyl)Benzamide]
cell necrosis, fold increase compared to untreated control [1]: 2.09 fold
early apoptotic cell population, fold more than untreated control [1]: 14.36 fold
late apoptotic cells population, folds increase vs untreated control [1]: 44.60 fold
fold anticancer activity relative to CA-4, MCF-7 [2]: 2.57 fold
fold anticancer activity relative to CA-4, Hep G2 [3]: 4.51 fold
apoptosis at preG1 phase, times higher than entinostat [4]: 1.04 times
cell accumulation percentage at G2/M phase, fold higher than CA-4 [4]: 1.05 fold
percentage of cells at G2/M, folds higher than entinostat [4]: 1.53 fold
